The list is not random: actives were taken first. Their share in the collection is about 1.8%.
DNMT1 inh = human DNMT1 methyltransferase inhibitors, primary screen, biochemical, molecular beacon, fluorescence, HinP1I cleavage, uHTS; DNA (cytosine-5)-methyltransferase 1 (Homo sapiens), P26358; inhibition (reported as % activation of signal), % at 10 µM; 0.83% of 360,000 active; AID 588458, 2011; in the data active = inhibition above about 50%
LMPTP block = LMPTP phosphatase inhibitors, primary screen, biochemical, fluorescence intensity, uHTS | AID 651560, 2012 | 0.22% of 360,000 active | Low molecular weight phosphotyrosine protein phosphatase (Homo sapiens), P24666 | inhibition, % at 20 µM | recombinant LMPTP-A, OMFP fluorogenic substrate;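 active = compounds that cut the enzyme signal by at least half of the control window in the single-dose screen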
Target sequence (P24666 whole entry, looked up): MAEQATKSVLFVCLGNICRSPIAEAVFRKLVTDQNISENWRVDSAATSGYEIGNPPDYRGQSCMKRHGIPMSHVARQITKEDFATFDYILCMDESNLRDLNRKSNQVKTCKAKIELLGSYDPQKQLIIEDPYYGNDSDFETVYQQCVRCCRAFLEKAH
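Assay system: LMPTP-A enzyme. Input: 0.625 nM LMPTP-A final. Probe or stimulus: 400 µM OMFP. Compound dosing: single 20 µM dose. Schedule: 50 min dark incubation at room temperature. Detection: fluorescence intensity of OMFP turnover product. Read-out: percent inhibition versus substrate-only and uninhibited controls. Benchmarks: no-enzyme low control, uninhibited high control.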
Scp-1 inhibitor = Scp-1 phosphatase inhibitors, primary screen, biochemical, colorimetric, uHTS; Carboxy-terminal domain RNA polymerase II polypeptide A small phosphatase 1 (Homo …; Recombinant Scp1, phosphopeptide, malachite green phosphate absorbance; inhibition, % at 20 µM; 0.88% of 340,000 active;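 active = inhibition above about 50% at 20 µM, limit read from the data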
Target sequence (Q9GZU7 76-261 limits assumed): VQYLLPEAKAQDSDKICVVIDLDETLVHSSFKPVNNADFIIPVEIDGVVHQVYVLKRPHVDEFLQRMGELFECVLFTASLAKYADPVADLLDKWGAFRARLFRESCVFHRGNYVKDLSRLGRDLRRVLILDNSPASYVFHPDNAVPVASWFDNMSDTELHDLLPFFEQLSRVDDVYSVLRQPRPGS
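System: truncated SCP-1 phosphatase (76-261aa); medium: Tris acetate buffer pH 5.5 with MgCl2 and Tween-20; incubation: 45 min room-temperature reaction, 5 min colour, 30 min stabiliser; compound: single 20 µM dose, 1% DMSO; reagent: Phosphorylated 17-residue peptide substrate; read-out: % inhibition at 20 µM; technique: colorimetric free-phosphate detection, absorbance 630 nm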
STEP block = STEP phosphatase inhibitors, primary screen, biochemical, fluorescence intensity, uHTS. AID 588621, 2011. 0.25% of 360,000 active. inhibition, % at 20 µM. recombinant STEP, OMFP fluorogenic substrate. Tyrosine-protein phosphatase non-receptor type 5 (Homo sapiens), P54829;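 active = inhibition at 20 µM, scaled per plate between control wells, above about 37%, limit read from the data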
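System: isolated STEP enzyme; schedule: 20 min enzyme reaction at room temperature, protected from light; medium: Bis-Tris buffer pH 6.0, 2.5 mM DTT, 0.005% Tween 20; signal: fluorescence, 480/540 nm; dosing: single compound dose of 20 µM, 1% DMSO final; also added: OMFP substrate, 25 µM final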
HKDC1 inh = HKDC1 hexokinase inhibitors, primary screen, biochemical, fluorescence, uHTS; Q2TB90; recombinant HKDC1, G6PDH/diaphorase resazurin coupled fluorescence; inhibition, % at 20 µM; 0.16% of 340,000 active;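 active = inhibition above about 35% when tested at 20 µM, limit read from the data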
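Assay system – recombinant HKDC1 (HK5) hexokinase enzyme, produced in-house · Input – HKDC1 at 5 µg/mL · Reagent – glucose plus 1 mM ATP as hexokinase substrates · Timing – 90 min reaction incubation at room temperature, dark · Measured by – G6PDH/diaphorase-coupled fluorescence, 1 mM NADP, 100 µM resazurin, 525/613 nm · Benchmarks – DMSO-enzyme wells negative, buffer-substituted wells positive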
SUMO1 PPI mod = modulators of SUMO1 protein-protein interactions, primary screen, biochemical, uHTS | SUMO1 binding to a labelled peptide, TR-FRET, 1 h | inhibition, % at 20 µM | 0.33% of 360,000 active | AID 602429, 2012; in the data active = inhibition above about 37%
Target sequence (P63165 whole entry, looked up): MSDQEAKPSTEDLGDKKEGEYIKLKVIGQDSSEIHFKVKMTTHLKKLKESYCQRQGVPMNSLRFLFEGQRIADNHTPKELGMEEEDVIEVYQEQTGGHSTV
HKDC1 act conf = HKDC1 hexokinase activators, confirmation, biochemical, single concentration; shares compounds with HKDC1 inh; recombinant HKDC1, G6PDH/diaphorase resazurin fluorescence; hits give low values; inhibition, % at 20 µM; 14% of 740 active; AID 504708, 2011;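 active = inhibition at or below a set negative limit, negative inhibition meaning the enzyme was activated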
Numbers stand for hits; i = inactive; nt = no result shown.

SMILES	DNMT1 inh	LMPTP block	Scp-1 inhibitor	STEP block	HKDC1 inh	SUMO1 PPI mod	HKDC1 act conf
CCCCNCCOCCOc1ccccc1-c1ccccc1	i	i	i	i	i	i	i
COc1ccc(C(NC(=O)C2CCN(Cc3ccc(Oc4ccccc4)cc3)CC2)c2ccccn2)cc1 (centres undefined)	i	i	nt	i	nt	i	nt
COc1ccc2cc(CCNC(=O)c3ccc4c(c3)OCO4)c(=O)[nH]c2c1	i	i	i	i	i	i	nt
C=CCn1c(SCC(=O)N(CC)C2CCS(=O)(=O)C2)nc2cc(C(=O)O)ccc2c1=O (centres undefined)	i	i	i	i	i	i	nt
Cn1c(SCC(=O)Nc2ccc3nc(SCC(=O)N4CCCC4)sc3c2)nnc1-c1ccc(N)cc1	i	i	65	i	i	63	i
CCC1C/C(=C\c2cccnc2)C(=O)/C(=C/c2cccnc2)C1 (centres undefined)	i	i	i	i	35	i	i
CC1CCc2sc(C(=O)NN=C3CCC(c4ccccc4)CC3)cc2C1 (centres undefined)	i	i	i	i	i	i	nt
COc1cccc(-c2cnc3c(NC(C)=O)cc(-c4ccc(C(=O)N5CCOCC5)cc4)cn23)c1	i	i	nt	i	nt	i	nt
COc1cc(/C=C2\SC(=S)N(c3cccnc3)C2=O)ccc1O	57	i	i	i	38	109	i
COCc1cc(SC2CCCCC2)nc(C)n1	i	i	i	i	46	i	i
O[C@@H]1CN(CC2CCCCC2)[C@@H](c2ccccc2)C[C@H]1n1cc(-c2ccc(F)cc2)nn1	i	i	nt	i	nt	i	nt
CCOC(=O)c1c(S(=O)(=O)NCC(=O)N2CCN(c3ccc(OC)cc3)CC2)c(C)n(C)c1C	i	i	i	i	i	i	nt
CC(=O)NC1C(=O)N(CCN2CCOCC2)c2ccc(Br)cc21 (centres undefined)	i	i	i	i	81	i	i
CCN(C(=S)Nc1cccc2ccccc12)c1ccccc1	i	i	nt	i	nt	i	nt
O=C(CSc1n[nH]c(=O)[nH]c1=O)Nc1cccc(S(=O)(=O)N2CCOCC2)c1	i	i	i	i	i	i	nt
O=C(Nc1nccs1)c1ccc(Cl)c([N+](=O)[O-])c1	i	i	i	i	i	i	nt
N#Cc1cccc(C(=O)C(=O)N2CCCN(Cc3ccc(F)cc3)CC2)c1	nt	i	nt	nt	nt	i	nt
COCCN(C(=O)CSc1nnc(-c2ccco2)n1C)c1c(N)n(CC(C)C)c(=O)[nH]c1=O	i	i	i	i	i	i	nt
CC(=O)C1=C(c2cccc([N+](=O)[O-])c2)N(C(C)=O)n2c(C)nnc2S1	i	i	i	i	i	i	-387
Cc1nonc1C(=O)N/N=C/c1ccc(O)cc1O	i	i	i	i	i	i	-34
CSC1=NC=C(C#N)C2=NC(c3c(Cl)cccc3Cl)NN12 (centres undefined)	i	i	nt	i	nt	i	nt
Cc1c(Cl)cccc1NC(=O)COC(=O)Cn1cnc2c1c(=O)n(C)c(=O)n2C	i	i	i	i	i	i	nt
CCN(CC)c1ccc(NC(=O)c2ccccc2F)cc1S(=O)(=O)Nc1ccccc1OC	i	i	i	i	i	i	nt
CCN=C1NN=C(c2ccc(C)cc2)CS1	i	i	i	i	i	i	-52
O=C1c2ccccc2-c2onc3ccc(Oc4ccccc4)c1c23	i	i	i	i	i	i	i
SMILES	DNMT1 inh	LMPTP block	Scp-1 inhibitor	STEP block	HKDC1 inh	SUMO1 PPI mod	HKDC1 act conf
Cn1nnnc1Sc1ncnc2scc(-c3ccc(-c4ccccc4)cc3)c12	i	i	i	i	i	i	nt
Cc1onc(-c2ccccc2)c1C(=O)NC(=S)NNC(=O)c1ccccc1O	i	i	i	i	i	i	i
COC(=O)c1ccc(NCc2c(O)ccc(O)c2Br)cc1Cl	i	i	i	i	45	i	i
Cc1ccc(S(=O)(=O)N2CCN(C(=O)COC(=O)CCCOc3ccccc3)CC2)c(C)c1	i	i	i	i	i	i	nt
Cn1c(SSc2ccc(-c3cccnc3)n2C)ccc1-c1cccnc1	i	i	i	i	i	i	-248
COc1ccc(Cc2c(C3CCCCC3)nc3c(C)cc(Br)cn23)c(C)c1	i	i	nt	i	nt	i	nt
[S-]c1nnc(-c2ccc(Br)cc2)n1-c1ccccc1.[Zn+2]	i	i	i	i	49	i	i
COc1ccc(C(CNC(=O)c2cccc(S(=O)(=O)Nc3ccc(F)cc3)c2)N2CCCCC2)cc1 (centres undefined)	i	i	i	i	i	i	nt
COc1cc(/C=C2\SC(c3ccccc3)=NC2=O)cc(Cl)c1O	i	i	i	i	49	i	i
CCN(CC)c1ccc(NC(=O)c2ccccc2Br)cc1S(=O)(=O)Nc1ccccc1OC	i	i	i	i	i	i	i
Cc1cc([N+](=O)[O-])nn1CC(=O)N/N=C/c1ccc(O)cc1O	i	i	i	i	i	i	i
CCOc1ccc2c(ccc(/C=C/c3cc(C)c4cccnc4c3O)[n+]2C)c1	i	76	52	i	46	i	i
CC(=O)N1c2ccc(Cl)cc2C2C=CCC2C1c1cccc2ccccc12 (centres undefined)	i	i	i	i	42	i	i
CC(NC1=CC(=O)c2cccnc2C1=O)C(O)c1ccccc1 (centres undefined)	72	i	i	i	46	i	i
CN(CC(=O)NCc1ccco1)C(=O)C1CC(=O)N(c2ccc3c(c2)OCCO3)C1 (centres undefined)	i	i	i	i	i	i	nt
O=c1cc(-c2ccc(O)cc2)oc2c(-c3c(O)cc(O)c4c(=O)cc(-c5ccc(O)cc5)oc34)c(O)cc(O)c12	i	i	i	i	i	i	nt
O=C(N/N=C/C=C/c1ccco1)c1cnccn1	i	i	i	i	i	i	nt
O=c1n(Cc2ccccc2)c(O)c2n1Cc1ccccc1N=C2c1ccc(C(F)(F)F)cc1	i	i	nt	i	nt	i	nt
Cc1nc2ccc(NC(=O)N3CCCCC3)cc2nc1C	i	i	i	i	i	i	nt
CC(Sc1nncn1C)C(=O)Nc1ccc(N2CCCCC2)cc1 (centres undefined)	i	i	i	i	i	i	nt
N#Cc1ccc(CSc2nnc(NC(=O)c3ccc4ncsc4c3)s2)cc1	i	i	i	i	51	40	i
CCOc1ccc2c(c1)C(NC(C)=O)C(=O)N2CCN1CCOCC1 (centres undefined)	i	i	i	i	82	i	i
O=C1C=C(N2CCOCC2)c2ccccc2C1=O	82	i	i	i	77	40	i
